Data set [1] deals with Plasmodium falciparum. In words: Resistant index, ratio of IC50 for chloroquine-resistant Plasmodium falciparum W2 to IC50 for chloroquine-sensitive Plasmodium falciparum 3D7. It is filed as functional.
For data set [2], the system named is Plasmodium falciparum. In words: Antimalarial activity against chloroquine-resistant Plasmodium falciparum W2 after 48 to 72 hrs by SYBR green-1 assay. It is filed as functional, organism-based. A digest of the protocol: (§1)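 P. falciparum culture tested in vitro on the CQ-sensitive 3D7 or CQ-resistant W2 clone. Each experiment was run twice, with wells in triplicate. IC50 in nM is the mean of at least two experiments.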

Data set [3] relates to HUVEC. In words: Cytotoxicity against HUVEC at 0.01 to 50 umol/L after 24 hrs by Tryptan Blue assay. The class given is cell-based. Particulars: human. A digest of the protocol: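 Human umbilical vein endothelial cells (HUVEC) were exposed to final concentrations from 0.01 up to 50 μM. Cytotoxicity was reported as an IC50 or as a minimum cytotoxic value extrapolated from the tested range.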

The test system of data set [4] is Plasmodium falciparum. The data set is described as follows: Antimalarial activity against chloroquine-sensitive Plasmodium falciparum 3D7 after 48 to 72 hrs by SYBR green-1 assay. It is filed as functional, organism-based. Summed up: as §1
The test system of data set [5] is HUVEC. In words: Cytotoxicity against HUVEC up to 100 uM after 24 hrs by Tryptan Blue assay. It is filed as cell-based. Particulars: human.

pIC50: −log10 of the molar value.

Take `O=C1C(CC(F)(F)F)=CC(O)(CSc2ccc(F)cc2)N1CCNc1ccnc2cc(Cl)ccc12` (centres undefined): in data set [1], the “Ratio IC50” value worked out at 2.49. Moreover, the figures for the negative-log IC50 (pIC50) in data set [2] and in data set [4] were 6.12 and 6.52, respectively. The Activity result in data set [3] was “Non-toxic”.
Consider `O=C1C(CC(F)(F)F)=CC(O)(CSc2ccccc2)N1CCNc1ccnc2cc(Cl)ccc12` (centres undefined), for which the “Ratio IC50” value in data set [1] is given as 1.56. Besides, the negative logarithm of the IC50 (pIC50) in data set [2] is 6.78; in data set [4], 6.97. Further, in data set [3], the Activity entry was “Non-toxic”.
On to `O=C1C(CC(F)(F)F)=CC(O)(CSc2ccncc2)N1CCNc1ccnc2cc(Cl)ccc12` (centres undefined), for which, in data set [1], the “Ratio IC50” value turned out to be 7.48. The pIC50 in data set [2] is 6.18; in data set [4], 7.05.
Take `CN(CCNc1ccnc2cc(Cl)ccc12)CCN1C(=O)C(CC(F)(F)F)=CC1(O)CSc1ccccc1` (centres undefined): in data set [5], the Activity result is recorded as “Non-toxic”. Moreover, the figures for the pIC50 in data set [2] and in data set [4] were 7.26 and 7.33, respectively.
Turning to `COc1ccc(SCC2(O)C=C(CC(F)(F)F)C(=O)N2CCNc2ccnc3cc(Cl)ccc23)cc1` (centres undefined), in data set [1], the “Ratio IC50” value is on record as 1.71. The negative logarithm of the IC50 (pIC50) in data set [2] is 6.76; in data set [4], 7.00. Moreover, the Activity result in data set [3] was “Non-toxic”.
As for `CN(CCNc1ccnc2cc(Cl)ccc12)CCN1C(=O)C(CC(F)(F)F)=CC1(O)CSc1ccc(Br)cc1` (centres undefined), in data set [5], the Activity result is on record as “Non-toxic”. The values for the pIC50 in data set [2] and in data set [4] were 7.38 and 7.35, respectively.
Turning to `O=C1C(CC(F)(F)F)=CC(O)(CSc2ccccn2)N1CCNc1ccnc2cc(Cl)ccc12` (centres undefined), in data set [1], the “Ratio IC50” value stood at 1.22. The pIC50 was 6.66 in data set [2] and 6.75 in data set [4]. For the same compound, in data set [3], the Activity result is “Non-toxic”.
With `O=C1C(CC(F)(F)F)=CC(O)(CSc2cccc[n+]2[O-])N1CCNc1ccnc2cc(Cl)ccc12` (centres undefined), the “Ratio IC50” value in data set [1] is 1.13. Also, the negative-log IC50 (pIC50) in data set [2] was 6.56; in data set [4], 6.62. Moreover, the Activity entry in data set [3] is given as “Non-toxic”.
Consider `O=C1C(CC(F)(F)F)=CC(O)(CSc2ncccn2)N1CCNc1ccnc2cc(Cl)ccc12` (centres undefined), for which the “Ratio IC50” value in data set [1] is listed as 1.65. Also, the negative logarithm of the IC50 (pIC50) in data set [2] is 6.34; in data set [4] it was 6.56. Besides, the Activity entry in data set [3] is listed as “Non-toxic”.
Turning to `Cn1cnnc1SCC1(O)C=C(CC(F)(F)F)C(=O)N1CCNc1ccnc2cc(Cl)ccc12` (centres undefined), in data set [1], the “Ratio IC50” value is over 3.2. The values for the pIC50 in data set [2] and in data set [4] were under 5.80 and 6.30, respectively.
On to `CN(CCNc1ccnc2cc(Cl)ccc12)CCN1C(=O)C(CC(F)(F)F)=CC1(O)CSc1ccc(Cl)cc1` (centres undefined), for which, in data set [5], the Activity result is on record as “Non-toxic”. The negative-log IC50 (pIC50) in data set [2] is 7.24; in data set [4] it was 7.26.

The pIC50 is −log10 of the IC50, conventionally taken in molar units.

Source of the values: ChEMBL document CHEMBL2440053, “New route to the 5-((arylthio- and heteroarylthio)methylene)-3-(2,2,2-trifluoroethyl)-furan-2(5H)-ones--key intermediates in the synthesis of 4-aminoquinoline γ-lactams as potent antimalarial compounds” (Bioorg Med Chem Lett, 2013).
